Assay results: ChEMBL document CHEMBL1147187, “Design and synthesis of new potent dipeptidyl peptidase IV inhibitors with enhanced ex vivo duration” (Bioorg Med Chem, 2007)
Calls of active or inactive are those of the source. The calls are words filed in the database; no cut-off is given here.

Tests used:
Canis familiaris = test: Ex vivo inhibition of DPP4 in Beagle dog at 1 mg/kg, po after 12 hrs; assay type: functional; details: Canis lupus familiaris
In short: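 Male beagle dogs (11–15 kg) and male cynomolgus monkeys (3.5–6 kg), fasted 8 h, given a single oral dose of 1 mg/kg in 0.5% methyl cellulose. Femoral vein blood taken before dosing and at 12 h. Plasma DPP-IV activity measured as the initial rate of Gly-Pro-AMC cleavage (fluorescence, ex 355/em 460 nm, 37 °C); % inhibition is relative to basal activity.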

[1] = biological target: Dipeptidyl peptidase 4 (Rattus norvegicus) (UniProt P14740); test: Ex vivo inhibition of DPP4 in Sprague-Dawley rat plasma at 1 mg/kg, po after 6 hrs; assay type: organism-based; design: dose 1 mg/kg
In short: (§1)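 Male SD rats, 6–7 weeks old, fasted at least 8 h, given a single oral dose of 1 mg/kg in 0.5% methyl cellulose. Jugular vein blood taken before dosing and serially to 10 h (12 h in the species comparison). Plasma mixed with substrate (50 µL of 60 µM Gly-Pro-AMC). Initial fluorescence rate over 15 min at 37 °C; % inhibition is relative to basal activity.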

[2] = biological target: Dipeptidyl peptidase 4 (Rattus norvegicus) (UniProt P14740); test: Ex vivo inhibition of DPP4 in Sprague-Dawley rats plasma at 1 mg/kg, po after 12 hrs; assay type: organism-based; design: dose 1 mg/kg; in short: as §1
[3] = biological target: Dipeptidyl peptidase 4 (Rattus norvegicus) (UniProt P14740); test: Ex vivo inhibition of DPP4 in Sprague-Dawley rats plasma at 1 mg/kg, po after 10 hrs; assay type: organism-based; design: dose 1 mg/kg; in short: as §1
Cynomolgus monkey = test: animal or person; details: Macaca fascicularis, po, 12 h, read-out: Inhibition
[4] = Stability in Tris buffer at pH 7.4 after 24 hrs; assay type: physicochemical; details: read-out: Stability
In short: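 Remaining percentage measured after incubation in 100 mM Tris buffer, pH 7.4, at room temperature for 24 h.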

Rattus norvegicus [5] = test: Suppression of glucose level in Sprague-Dawley rats at 1 mg/kg, po administered 30 mins prior to glucose by glucose tolerance test after 12 hrs; assay type: functional, organism-based; design: dose 1 mg/kg
In short: (§2)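 Male SD rats (364–473 g), fasted at least 20 h, given vehicle (0.5% methyl cellulose) or 1 mg/kg orally at −0.5 h. Oral glucose 1 g/kg given at 0, 6 and 12 h. Tail-vein blood collected into heparinized tubes from −0.08 h to 14 h. Plasma glucose measured by glucose oxidase–peroxidase dye method.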

Rattus norvegicus [6] = test: Suppression of glucose level in Sprague-Dawley rats at 1 mg/kg, po administered 30 mins prior to glucose by glucose tolerance test after 6 hrs; assay type: functional, organism-based; design: dose 1 mg/kg; in short: as §2
Rattus norvegicus [7] = test: Suppression of glucose level in Sprague-Dawley rats at 1 mg/kg, po administered 30 mins prior to glucose by glucose tolerance test; assay type: functional, organism-based; design: dose 1 mg/kg; in short: as §2

Chain of Dipeptidyl peptidase 4 (Rattus norvegicus) (P14740 whole entry, looked up): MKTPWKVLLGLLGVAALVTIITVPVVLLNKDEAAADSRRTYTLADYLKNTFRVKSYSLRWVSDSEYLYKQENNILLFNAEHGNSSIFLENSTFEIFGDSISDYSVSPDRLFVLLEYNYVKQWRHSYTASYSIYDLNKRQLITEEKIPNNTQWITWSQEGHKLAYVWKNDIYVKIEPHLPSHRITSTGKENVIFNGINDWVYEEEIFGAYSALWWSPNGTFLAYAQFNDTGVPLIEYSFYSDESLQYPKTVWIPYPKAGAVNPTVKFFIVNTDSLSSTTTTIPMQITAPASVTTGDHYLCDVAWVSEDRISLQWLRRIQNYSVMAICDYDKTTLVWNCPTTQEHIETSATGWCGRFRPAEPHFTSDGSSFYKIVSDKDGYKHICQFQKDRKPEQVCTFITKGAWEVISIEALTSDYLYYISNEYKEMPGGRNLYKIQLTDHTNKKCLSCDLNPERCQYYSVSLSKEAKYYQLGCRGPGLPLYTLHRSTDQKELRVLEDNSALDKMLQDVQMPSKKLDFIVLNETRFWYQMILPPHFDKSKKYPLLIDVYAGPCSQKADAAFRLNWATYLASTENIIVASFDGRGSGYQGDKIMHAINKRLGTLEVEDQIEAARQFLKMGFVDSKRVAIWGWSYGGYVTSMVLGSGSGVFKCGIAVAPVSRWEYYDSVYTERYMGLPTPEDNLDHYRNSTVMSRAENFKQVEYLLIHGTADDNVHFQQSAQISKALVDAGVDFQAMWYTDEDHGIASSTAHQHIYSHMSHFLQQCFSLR

| Compound | inhibition [1] [%] | inhibition [3] [%] | other results |
| --- | --- | --- | --- |
| C[C@@H]1N[C@H](C(=O)N2CCC[C@H]2C#N)C[C@@H]1C(=O)N1Cc2ccccc2C1 | 86 | 77 | inhibition in vivo at 1 mg/kg (Canis familiaris): 16%; inhibition [2]: 71% |
| N#C[C@@H]1CCCN1C(=O)[C@@H]1C[C@H](C(=O)N2CCCCCCC2)CN1 | 63 |  |  |
| CCC[C@@H]1CN[C@H](C(=O)N2CCC[C@H]2C#N)C1 | 50 |  |  |
| C[C@@H]1N[C@H](C(=O)N2CCC[C@H]2C#N)C[C@@H]1C(=O)N1CCOCC1 | 94 | 85 | inhibition in vivo at 1 mg/kg (Cynomolgus monkey): 90%; inhibition in vivo at 1 mg/kg (Canis familiaris): 98% |
| C[C@@H]1N[C@H](C(=O)N2CCC[C@H]2C#N)C[C@@H]1C(=O)N(C)C | 95 | 84 | remaining at 24 h [4]: 92%; inhibition in vivo at 1 mg/kg (Cynomolgus monkey): 93%; inhibition in vivo at 1 mg/kg (Canis familiaris): 98%; Activity (Rattus norvegicus [5]): Active; inhibition [2]: 81%; Activity (Rattus norvegicus [6]): Active; Activity (Rattus norvegicus [7]): Active |
| CCCNC(=O)[C@@H]1CN[C@H](C(=O)N2CCC[C@H]2C#N)C1 | 59 | 21 |  |
| CN(C)C(=O)C[C@@H]1CN[C@H](C(=O)N2CCC[C@H]2C#N)C1 | 66 |  |  |
| CNC(=O)[C@@H]1CN[C@H](C(=O)N2CCC[C@H]2C#N)C1 | 75 | 28 |  |
| N#C[C@@H]1CCCN1C(=O)[C@@H]1C[C@H](C(N)=O)CN1 | 47 | 20 |  |
| N#C[C@@H]1CCCN1C(=O)[C@@H]1C[C@H](C(=O)N2CCCC2)CN1 | 85 | 40 |  |
| C[C@@H]1N[C@H](C(=O)N2CCC[C@H]2C#N)C[C@@H]1C(=O)N1CCSCC1 | 92 | 85 |  |
| CCN(C)C(=O)[C@H]1C[C@@H](C(=O)N2CCC[C@H]2C#N)N[C@H]1C | 92 | 79 | inhibition in vivo at 1 mg/kg (Cynomolgus monkey): 95%; inhibition in vivo at 1 mg/kg (Canis familiaris): 89%; inhibition [2]: 74% |
| N#C[C@@H]1CCCN1C(=O)[C@@H]1C[C@H](C(=O)N2CCSCC2)CN1 | 72 | 19 |  |
| N#C[C@@H]1CCCN1C(=O)[C@@H]1C[C@H](CC(=O)O)CN1 | 58 |  |  |
| N#C[C@@H]1CCCN1C(=O)[C@@H]1C[C@H](C(=O)N2CCCCC2)CN1 | 84 | 50 |  |
| N#C[C@@H]1CCCN1C(=O)[C@@H]1C[C@H](CCO)CN1 | 64 |  |  |
| N#C[C@@H]1CCCN1C(=O)[C@@H]1C[C@H](C(=O)N2CCCCCC2)CN1 | 68 |  |  |
| N#C[C@@H]1CCCN1C(=O)[C@@H]1C[C@H](C(=O)N2CCOCC2)CN1 | 73 | 44 |  |
| CN(C)C(=O)CC[C@@H]1CN[C@H](C(=O)N2CCC[C@H]2C#N)C1 | 58 |  |  |
| C[C@@H]1N[C@H](C(=O)N2CCC[C@H]2C#N)C[C@@H]1C(=O)N1CCC1 | 94 | 88 |  |
| N#C[C@@H]1CCCN1C(=O)[C@@H]1C[C@H](CO)CN1 | 64 |  |  |
| N#C[C@@H]1CCCN1C(=O)[C@@H]1CCCN1 | 20 |  |  |
| C=CC[C@@H]1CN[C@H](C(=O)N2CCC[C@H]2C#N)C1 | 38 |  |  |
| CCN(C)C(=O)[C@@H]1CN[C@H](C(=O)N2CCC[C@H]2C#N)C1 | 71 | 34 |  |
| N#C[C@@H]1CCCN1C(=O)[C@@H]1C[C@H](C(=O)N2CCC2)CN1 | 77 | 46 |  |
| CCN(CC)C(=O)[C@@H]1CN[C@H](C(=O)N2CCC[C@H]2C#N)C1 | 43 |  |  |
| C[C@@H]1N[C@H](C(=O)N2CCC[C@H]2C#N)C[C@@H]1C(=O)N1CCCCC1 | 91 | 81 |  |
| CCNC(=O)[C@@H]1CN[C@H](C(=O)N2CCC[C@H]2C#N)C1 | 60 | 19 |  |
| C[C@@H]1N[C@H](C(=O)N2CCC[C@H]2C#N)C[C@@H]1C(=O)N1CCCC1 | 94 | 88 | inhibition in vivo at 1 mg/kg (Cynomolgus monkey): 95%; inhibition in vivo at 1 mg/kg (Canis familiaris): 95%; inhibition [2]: 82% |
| CN(C)C(=O)[C@@H]1CN[C@H](C(=O)N2CCC[C@H]2C#N)C1 | 76 | 52 | remaining at 24 h [4]: 52%; inhibition in vivo at 1 mg/kg (Cynomolgus monkey): 44%; inhibition in vivo at 1 mg/kg (Canis familiaris): 45%; inhibition [2]: 24% |
